Experiment [1] deals with MDA-MB-231. Nature of the experiment: Antiproliferative activity against human MDA-MB-231 cells after 72 hrs. The class given is functional, cell-based. Conditions: MDA-MB-231, 72 h. An outline of the steps:
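MDA-MB-231 (ER-negative) monolayers in EMEM with 10% FBS, L-glutamine, pyruvate, NEAA, insulin at 37 °C, 5% CO2. Seeded 1 × 10⁴ cells/well with serum and dosed 24 h later with compound at 1–100 (DMSO and/or ethanol stocks diluted into medium). After 72 h, 3 h WST-1 read at 450 nm (ref 650). IC50 = concentration halving OD versus untreated controls. Mean ± SD, three independent experiments.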

Experiment [2] relates to MDA-MB-231. Nature of the experiment: Antiproliferative activity against human MDA-MB-231 cells at 10 uM after 72 hrs. In kind it is functional. An outline of the steps: (§1)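 MDA-MB-231 cells grown in serum-containing EMEM (10% FBS) were plated at 1 × 10⁴ cells/well. 24 h later they were exposed to a single compound level in fresh serum medium, using DMSO/ethanol stocks diluted into the medium. At 72 h, WST-1 was added for 3 h and formazan read at 450 nm (ref 650). Values are % growth inhibition versus controls, averaged ± SD over three experiments, each in triplicate.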

Experiment [3] relates to MDA-MB-231. As to the kind of experiment: Antiproliferative activity against human MDA-MB-231 cells at 1 uM after 72 hrs. In kind it is functional. An outline of the steps: as §1
Experiment [4] concerns MDA-MB-231. As to the kind of experiment: Antiproliferative activity against human MDA-MB-231 cells at 3 uM after 72 hrs. In kind it is functional. An outline of the steps: as §1
For experiment [5], the system named is MDA-MB-231. As to the kind of experiment: Antiproliferative activity against human MDA-MB-231 cells at 100 uM after 72 hrs. In kind it is functional. An outline of the steps: as §1
Experiment [6] concerns MDA-MB-231. Nature of the experiment: Antiproliferative activity against human MDA-MB-231 cells at 30 uM after 72 hrs. The class given is functional. An outline of the steps: as §1

Bounds are passed on as bounds.

Take `CN(C)CCNc1cc2c(c3oc4ccccc4c(=O)c13)CC(N)C(C)(C)O2` (configuration not stated): the IC50 in experiment [1] turned out to be 38 µM. For the same compound, the Activity in experiment [2], in experiment [3] and in experiment [4] was 20% in each case.
Regarding `COc1cc2c(c3oc4ccccc4c(=O)c13)CC(NCCN(C)C)C(C)(C)O2` (configuration not stated), inhibition in experiment [1] was half-maximal at 57 µM (IC50). Further, the Activity was found to be 15% in experiment [2]; 12% in experiment [3]; 12% in experiment [4]; 74% in experiment [5]; 15% in experiment [6].
In experiment [1], `CCN(CC)CCNC1Cc2c(cc(OC)c3c(=O)c4ccccc4oc23)OC1(C)C` (configuration not stated) registered an IC50 of 44 µM. For the same compound, the Activity was 15% in experiment [2]; 12% in experiment [3]; 12% in experiment [4]; 74% in experiment [5]; 15% in experiment [6].
Compound `CCN(CC)CCNc1cc2c(c3oc4ccccc4c(=O)c13)C=C([N+](=O)[O-])C(C)(C)O2` returned an IC50 in experiment [1] greater than 100 µM.
Compound `CN(C)CCNc1cc2c(c3oc4ccccc4c(=O)c13)CC([N+](=O)[O-])C(C)(C)O2` (configuration not stated) returned an IC50 in experiment [1] greater than 100 µM. For the same compound, the Activity in experiment [2], in experiment [3] and in experiment [4] was 20% in each case.
`CCN(CC)CCNc1cc2c(c3oc4ccccc4c(=O)c13)CC(N)C(C)(C)O2` (configuration not stated) returned an IC50 in experiment [1] of 62 µM. Moreover, the Activity in experiment [5] is on record as 75%.
`CN(C)CCNc1cc2c(c3oc4ccccc4c(=O)c13)CC(NC(=O)CN(C)C)C(C)(C)O2` (configuration not stated) registered an IC50 in experiment [1] of 50 µM. Moreover, the Activity in experiment [2], in experiment [3] and in experiment [4] was 20% throughout.
`CN(C)CCNc1cc2c(c3oc4ccccc4c(=O)c13)CC(NCCN(C)C)C(C)(C)O2` (configuration not stated) displayed an IC50 in experiment [1] of 46 µM. Further, the Activity in experiment [2], in experiment [3] and in experiment [4] was 20% each time.
`CCN(CC)CCNc1cc2c(c3oc4ccccc4c(=O)c13)CC(NCCN(CC)CC)C(C)(C)O2` (configuration not stated): the IC50 in experiment [1] was found to be 73 µM. This compound also displayed an Activity in experiment [5] of 75%.
With `COc1cc2c(c3oc4ccccc4c(=O)c13)CC(N)C(C)(C)O2` (configuration not stated), it took 53 µM to reach half-maximal inhibition in experiment [1] (IC50). Also, the Activity in experiment [2] is 15%; in experiment [3], 12%; in experiment [4], 12%; in experiment [5], 74%; in experiment [6] it was 15%.
The compound `CCN(CC)CC(=O)NC1Cc2c(cc(OC)c3c(=O)c4ccccc4oc23)OC1(C)C` (configuration not stated) showed an IC50 in experiment [1] of 52 µM. Further, the Activity in experiment [2] is 15%; in experiment [3] it was 12%; in experiment [4], 12%; in experiment [5], 74%; in experiment [6], 15%.
In turn, `CCN(CC)CCNc1cc2c(c3oc4ccccc4c(=O)c13)CC([N+](=O)[O-])C(C)(C)O2` (configuration not stated) yielded an IC50 in experiment [1] greater than 100 µM. The Activity in experiment [5] and in experiment [6] was 20% throughout.
For the compound `CN(C)CCNc1cc2c(c3oc4ccccc4c(=O)c13)C=C([N+](=O)[O-])C(C)(C)O2`, the IC50 in experiment [1] was found to be 21 µM.
Turning to `COc1cc2c(c3oc4ccccc4c(=O)c13)CC(NC(=O)CN(C)C)C(C)(C)O2` (configuration not stated), the midpoint of inhibition in experiment [1], the IC50, lay at 51 µM. The Activity in experiment [2] turned out to be 15%; in experiment [3] it was 12%; in experiment [4] it was 12%; in experiment [5], 74%; in experiment [6], 15%.
`CCN(CC)CCNc1cc2c(c3oc4ccccc4c(=O)c13)CC(NC(=O)CN(CC)CC)C(C)(C)O2` (configuration not stated): in experiment [1], the IC50 stood at 68 µM. Moreover, the Activity in experiment [5] is 75%.

The values are drawn from ChEMBL document CHEMBL1143800, “Design and synthesis of new pyranoxanthenones bearing a nitro group or an aminosubstituted side chain on the pyran ring. Evaluation of their growth inhibitory activity in breast cancer cells” (Eur J Med Chem, 2007).
